# Test results reported in ChEMBL document CHEMBL3399946, “Structure-activity relationships of substituted 1H-indole-2-carboxamides as CB1 receptor allosteric modulators” (Bioorg Med Chem, 2015).
# Molecular target: Cannabinoid receptor 2 (Homo sapiens) (UniProt P34972)
# Assay: Antagonist activity at human CB2 receptor expressed in CHO-RD-HGA16 cells assessed as inhibition of CP55940-induced calcium mobilization at 10 uM incubated for 15 mins prior to CP55940 addition by FLIPR assay
# Format: functional, cell-based
# Sequence of Cannabinoid receptor 2 (Homo sapiens) (P34972 whole entry): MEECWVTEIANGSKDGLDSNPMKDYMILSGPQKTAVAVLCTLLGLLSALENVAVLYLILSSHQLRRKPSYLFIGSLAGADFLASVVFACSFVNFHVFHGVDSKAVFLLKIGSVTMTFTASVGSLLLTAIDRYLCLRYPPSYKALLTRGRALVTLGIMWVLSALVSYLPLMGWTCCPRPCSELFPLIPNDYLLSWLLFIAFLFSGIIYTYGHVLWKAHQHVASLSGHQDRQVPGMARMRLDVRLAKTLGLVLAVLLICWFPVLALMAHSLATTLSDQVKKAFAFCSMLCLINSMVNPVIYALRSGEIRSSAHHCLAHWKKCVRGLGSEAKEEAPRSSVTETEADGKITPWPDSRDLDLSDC
row,inhibition [%],SMILES
1,25.8,CCc1c(C(=O)NCCc2ccc3c(c2)OCO3)[nH]c2ccc(Cl)cc12
2,1,CCCCCC(=O)Nc1ccc(CCNC(=O)c2[nH]c3ccc(Cl)cc3c2CC)cc1

# Molecular target: Cannabinoid receptor 2 (Homo sapiens) (UniProt P34972)
# Assay: Agonist activity at human CB2 receptor expressed in CHO-RD-HGA16 cells at 10 uM after 15 mins by FLIPR assay relative to CP55940
# Format: cell-based
# Summary of the method: (§1)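 Stably transfected CHO-RD-HGA16 cells (human CB1, or CB2 for line 2) seeded the day before (CB1 25,000, CB2 30,000 cells/well), cultured overnight at 37°C, 5% CO2. Loaded 45 min at 37°C with Calcium 5 dye in HBSS/20 mM HEPES/2.5 mM probenecid, pH 7.4.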
row,SMILES,Activity [%]
1,CCCCCCNc1ccc(CCNC(=O)c2[nH]c3ccc(Cl)cc3c2CC)cc1,< 30
2,CCCN(CCC)c1ccc(CCNC(=O)c2[nH]c3ccc(Cl)cc3c2CC)cc1,< 30
3,CCc1c(C(=O)NCCc2ccc(C(C)(C)C)cc2)[nH]c2ccc(Cl)cc12,< 30
4,CCc1c(C(=O)Nc2cccc(-c3cccc(N(C)C)n3)c2)[nH]c2ccc(Cl)cc12,< 30
5,CCc1c(C(=O)NCCc2ccc(N(C)C)cc2)[nH]c2ccc(Cl)cc12,< 30
6,CCc1c(C(=O)N2CCN(c3ccc(Cl)cc3)CC2)[nH]c2ccc(Cl)cc12,< 30
7,CCc1c(C(=O)NCCc2ccc(N3CCCCC3)cc2)[nH]c2ccc(F)cc12,< 30
8,CCc1c(C(=O)NCCc2ccc(N3CCCCC3)cc2)[nH]c2ccc(Cl)cc12,< 30
9,CCc1c(C(=O)NCCc2ccc(OC)cc2)[nH]c2ccc(Cl)cc12,< 30
10,CCc1c(C(=O)NCCc2ccc3c(c2)OCO3)[nH]c2ccc(Cl)cc12,< 30
11,CCCCCC(=O)Nc1ccc(CCNC(=O)c2[nH]c3ccc(Cl)cc3c2CC)cc1,< 30
12,CCc1c(C(=O)N2CCN(c3ccccc3)CC2)[nH]c2ccc(Cl)cc12,< 30

# Other lines, results leading:
row,Activity [%],SMILES
1,< 30,CCc1c(C(=O)NCCc2ccc(N(CC)CC)cc2)[nH]c2ccc(F)cc12
2,< 30,CCN(CC)c1ccc(CCNC(=O)c2[nH]c3ccc(F)cc3c2C)cc1
3,< 30,CCc1c(C(=O)NCCc2ccc(N(C)C)cc2)[nH]c2ccc(F)cc12
4,< 30,CCN(CC)c1ccc(CCNC(=O)c2cc3cc(F)ccc3[nH]2)cc1
5,< 30,CCc1c(C(=O)NCCc2ccc(N(CC)CC)cc2)[nH]c2ccc(Cl)cc12

# Molecular target: T1, Cannabinoid receptor 1 (Homo sapiens, UniProt P21554)
# Assay: Allosteric modulation of human CB1 receptor expressed in CHO-RD-HGA16 cells assessed as reduction of CP55940 Emax by calcium mobilization assay
# Format: functional, cell-based
# Summary of the method: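 CB1-expressing CHO-RD-HGA16 cells seeded at 25,000/well the previous day and loaded with Calcium 5 dye for 45 min at 37°C (HBSS, 20 mM HEPES, 2.5 mM probenecid, pH 7.4). Pretreated 15 min at 37°C with a single concentration of test compound, then serial dilutions of CP55,940 added on FLIPR Tetra. Fluorescence plotted against agonist concentration.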
# T1 sequence (P21554 whole entry): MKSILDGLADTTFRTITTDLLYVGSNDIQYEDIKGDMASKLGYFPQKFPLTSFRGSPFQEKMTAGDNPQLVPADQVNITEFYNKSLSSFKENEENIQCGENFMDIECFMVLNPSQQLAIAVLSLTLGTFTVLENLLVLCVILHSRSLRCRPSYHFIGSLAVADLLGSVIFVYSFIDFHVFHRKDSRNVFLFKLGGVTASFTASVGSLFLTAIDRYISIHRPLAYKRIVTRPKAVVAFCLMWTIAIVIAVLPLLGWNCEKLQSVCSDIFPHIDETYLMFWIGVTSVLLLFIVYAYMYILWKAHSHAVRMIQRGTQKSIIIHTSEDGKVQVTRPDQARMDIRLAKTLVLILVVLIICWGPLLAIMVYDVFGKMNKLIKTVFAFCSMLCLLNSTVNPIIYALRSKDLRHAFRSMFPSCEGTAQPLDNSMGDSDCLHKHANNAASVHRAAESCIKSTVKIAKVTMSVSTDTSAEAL
row,Activity,SMILES
1,Dose-dependent effect,CCc1c(C(=O)NCCc2ccc(N(C)C)cc2)[nH]c2ccc(F)cc12
2,Dose-dependent effect,CCc1c(C(=O)NCCc2ccc(N3CCCCC3)cc2)[nH]c2ccc(Cl)cc12

# Molecular target: T1, Cannabinoid receptor 1
# Assay: Agonist activity at human CB1 receptor expressed in CHO-RD-HGA16 cells at 10 uM after 15 mins by FLIPR assay relative to CP55940
# Format: cell-based
# Summary of the method: as §1
row,SMILES,Activity [%]
1,CCCCCCNc1ccc(CCNC(=O)c2[nH]c3ccc(Cl)cc3c2CC)cc1,< 30
2,CCCN(CCC)c1ccc(CCNC(=O)c2[nH]c3ccc(Cl)cc3c2CC)cc1,< 30
3,CCc1c(C(=O)NCCc2ccc(C(C)(C)C)cc2)[nH]c2ccc(Cl)cc12,< 30
4,CCc1c(C(=O)Nc2cccc(-c3cccc(N(C)C)n3)c2)[nH]c2ccc(Cl)cc12,< 30
5,CCc1c(C(=O)NCCc2ccc(N(C)C)cc2)[nH]c2ccc(Cl)cc12,< 30
6,CCc1c(C(=O)N2CCN(c3ccc(Cl)cc3)CC2)[nH]c2ccc(Cl)cc12,< 30
7,CCc1c(C(=O)NCCc2ccc(N3CCCCC3)cc2)[nH]c2ccc(F)cc12,< 30
8,CCc1c(C(=O)NCCc2ccc(N3CCCCC3)cc2)[nH]c2ccc(Cl)cc12,< 30
9,CCc1c(C(=O)NCCc2ccc(OC)cc2)[nH]c2ccc(Cl)cc12,< 30
10,CCc1c(C(=O)NCCc2ccc3c(c2)OCO3)[nH]c2ccc(Cl)cc12,< 30
11,CCCCCC(=O)Nc1ccc(CCNC(=O)c2[nH]c3ccc(Cl)cc3c2CC)cc1,< 30
12,CCc1c(C(=O)N2CCN(c3ccccc3)CC2)[nH]c2ccc(Cl)cc12,< 30

# Second part, the molecule after the results:
row,Activity [%],SMILES
1,< 30,CCc1c(C(=O)NCCc2ccc(N(CC)CC)cc2)[nH]c2ccc(F)cc12
2,< 30,CCN(CC)c1ccc(CCNC(=O)c2[nH]c3ccc(F)cc3c2C)cc1
3,< 30,CCc1c(C(=O)NCCc2ccc(N(C)C)cc2)[nH]c2ccc(F)cc12
4,< 30,CCN(CC)c1ccc(CCNC(=O)c2cc3cc(F)ccc3[nH]2)cc1
5,< 30,CCc1c(C(=O)NCCc2ccc(N(CC)CC)cc2)[nH]c2ccc(Cl)cc12

# Molecular target: T1, Cannabinoid receptor 1
# Assay: Antagonist activity at human CB1 receptor expressed in CHO-RD-HGA16 cells assessed as inhibition of CP55940-induced calcium mobilization incubated for 15 mins prior to CP55940 addition by FLIPR assay
# Format: functional, cell-based
row,SMILES,IC50 [nM]
1,CCCCCCNc1ccc(CCNC(=O)c2[nH]c3ccc(Cl)cc3c2CC)cc1,3620
2,CCCN(CCC)c1ccc(CCNC(=O)c2[nH]c3ccc(Cl)cc3c2CC)cc1,1800
3,CCc1c(C(=O)NCCc2ccc(C(C)(C)C)cc2)[nH]c2ccc(Cl)cc12,2430
4,CCc1c(C(=O)Nc2cccc(-c3cccc(N(C)C)n3)c2)[nH]c2ccc(Cl)cc12,> 10000
5,CCc1c(C(=O)NCCc2ccc(N(C)C)cc2)[nH]c2ccc(Cl)cc12,787
6,CCc1c(C(=O)N2CCN(c3ccc(Cl)cc3)CC2)[nH]c2ccc(Cl)cc12,> 10000
7,CCc1c(C(=O)NCCc2ccc(N3CCCCC3)cc2)[nH]c2ccc(F)cc12,605
8,CCc1c(C(=O)NCCc2ccc(N3CCCCC3)cc2)[nH]c2ccc(Cl)cc12,853
9,CCc1c(C(=O)NCCc2ccc(OC)cc2)[nH]c2ccc(Cl)cc12,2560
10,CCc1c(C(=O)NCCc2ccc3c(c2)OCO3)[nH]c2ccc(Cl)cc12,4320
11,CCCCCC(=O)Nc1ccc(CCNC(=O)c2[nH]c3ccc(Cl)cc3c2CC)cc1,> 10000
12,CCc1c(C(=O)N2CCN(c3ccccc3)CC2)[nH]c2ccc(Cl)cc12,> 10000

# Now those with a lower IC50, led by results:
row,IC50 [nM],SMILES
1,361,CCc1c(C(=O)NCCc2ccc(N(CC)CC)cc2)[nH]c2ccc(F)cc12
2,151,CCN(CC)c1ccc(CCNC(=O)c2[nH]c3ccc(F)cc3c2C)cc1
3,205,CCc1c(C(=O)NCCc2ccc(N(C)C)cc2)[nH]c2ccc(F)cc12
4,318,CCN(CC)c1ccc(CCNC(=O)c2cc3cc(F)ccc3[nH]2)cc1
5,483,CCc1c(C(=O)NCCc2ccc(N(CC)CC)cc2)[nH]c2ccc(Cl)cc12
